Several values for one entry are separate records, joined by “and”; a condition that tells them apart may be missing. Equal values may be shown once.
What was measured:
[1] = Surface tension and critical micelle concentration, Du Noüy ring method; format: physicochemical; conditions: aqueous, 25±0.5 °C; mean ± SD, n=3
Method in brief: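 Aqueous solutions freshly made at twice the predicted solubility as starting concentration. Du Noüy platinum ring force tensiometer, 25±0.5 °C; ring fully immersed, then slowly lifted, and force at detachment converted to surface tension. Static-zone surface tension compared with deionized water. Triplicate measurements.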

[2] = Short-term stability of aqueous solutions; format: physicochemical; conditions: aqueous solutions at −20, 4, 25 and 37 °C, compared with fresh samples
Method in brief: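 Test peptide aqueous solutions at set concentrations, held at −20, 4, 25 and 37 °C for 72 h. Then quantified by ESI triple-quad MS in flow-injection mode (direct infusion from autosampler). Expressed relative to fresh samples of the same initial concentration.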

[3] = Ex-vivo skin permeation, Franz diffusion cells; format: in vitro ADME, Sprague-Dawley rats; conditions: for Residual drug in the donor phase / Flux / Permeated drug through the skin: rat skin, mean ± SD, n=3; for Residual drug in the donor phase: after 48h; for Flux / Permeated drug through the skin: saturated solution donor; for Flux: 37 °C; for Flux / Unrecovered/ trapped drug: 48h; for Permeated drug through the skin: over 48h; for Unrecovered/ trapped drug: total applied minus permeated and donor-recovered amounts
Method in brief: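 Full-thickness abdominal skin from ~8-week male Sprague-Dawley rats (220-250 g), taken after isoflurane anaesthesia, mounted in upright Franz cells (2.0 cm2). Donor: peptide at saturated solubility, set from predicted logS. Receptor: 5 mL 10% (v/v) hydroethanolic solution, 37±0.5 °C, 300 rpm, 48 h. 1 mL sampled at 1-48 h with replacement, stored -20 °C, quantified by ESI-MS flow injection. Flux from permeated amount versus time.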

[4] = cited from earlier work
[5] = equilibrium zone, water; cited from earlier work
[6] = cited from earlier work; remark: listed apart in the source

Compound | CMC [1] [mg/L] | stability range in the aqueous medium after 72 hours [2] | Residual drug in the donor phase [3] | Flux [3] [µg/cm^2 /h] | Permeated drug through the skin [3] | Unrecovered/ trapped drug [3] | logP [4] | experimental surface tension [5] [mN/m] | accumulation in the epidermis [6] [%]
CCCCCCCC(=O)N[C@@H](CCCCN)C(=O)N[C@H](C(=O)O)[C@@H](C)O [Compound C8-KT] | 194.95 ± 0.05 | 98.9-101.6% | 21.29±3.851% | 1.084±0.085 | 33.2% and 33.24±9.562% | ≈ 34% | – | – | –
CCCCCCCCCC(=O)N[C@@H](CCCCN)C(=O)N[C@H](C(=O)O)[C@@H](C)O [Compound C10-KT] | 42.24 ± 0.06 | 96.6-103.7% | 55.23±3.377% | 0.032±0.009 | 2.3% and 2.314±1.087% | ≈42% | – | – | –
CCCCCCCCCCCC(=O)N[C@@H](CCCCN)C(=O)N[C@H](C(=O)O)[C@@H](C)O [Compound C12-KT] | 15.31 ± 0.05 | 96.2-101.8% | 21.49±7.454% | 0.016±0.006 | 0.5% and 0.499±0.070% | ≈78% | – | – | –
CCCCCCCCCCCCCCCC(=O)N[C@@H](CCCCN)C(=O)N[C@H](C(=O)O)[C@@H](C)O [Compound C16-KT, reference compound] | 1.89 ± 0.44 | 93.2-104.2% | 4.197±1.308% | 0.001±0.000 | 2.6% and 2.628±0.368% | ≈93% | – | – | –
C[C@@H](O)[C@H](NC(=O)[C@@H](N)CCCCN)C(=O)O [KT, lysine-threonine, reference compound] | – | 99.7-100.3% | 97.7% and 97.73±1.688% | 0.003±0.000 | 0.004% and 0.004±0.001% | – | – | – | –
Pal-KTTKS | – | – | – | – | – | – | 3.72 | 50.3±0.40 | 48
lysine-threonine-threonine-lysine-serine [KTTKS] | – | – | – | – | – | – | -3.54 | 69.00±2.7 | –

— paper PMC11830134 (BioImpacts : BI, 2023)
